# In the library only some 1.4% were active in any assay of this set; here they are far more common.
# Rce1 inh: inhibitors of yeast Ras-converting enzyme. Q03530. yeast membranes, quenched prenylated peptide cleavage fluorescence. calls only. 0.27% of 290,000 active. AID 2563;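 active means fall in fluorescence gain of 50% or more versus controls, with final raw signal at or below 3038400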;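 further: plate controls were neutral control wells for no effect and wells lacking membranes for full effect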
# Target sequence (Q03530 whole entry, looked up): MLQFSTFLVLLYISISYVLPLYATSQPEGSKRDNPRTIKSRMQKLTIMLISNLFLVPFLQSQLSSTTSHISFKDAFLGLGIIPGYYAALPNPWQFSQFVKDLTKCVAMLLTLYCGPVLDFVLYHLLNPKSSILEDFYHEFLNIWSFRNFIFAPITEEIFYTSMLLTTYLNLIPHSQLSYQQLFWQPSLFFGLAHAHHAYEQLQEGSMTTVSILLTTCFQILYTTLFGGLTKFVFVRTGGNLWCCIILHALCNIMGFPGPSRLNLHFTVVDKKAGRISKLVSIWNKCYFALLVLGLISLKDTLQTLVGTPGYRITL
# thrombin 1536: inhibitors of human thrombin. P00734. alpha-thrombin, Boc-VPR-AMC fluorogenic substrate cleavage. inhibition, % at 5 µM. 0.26% of 220,000 active;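 active means inhibition at or above 40%; inactive means inhibition below 40%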;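 further: 0% = enzyme with no compound and 100% = wells without enzyme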
#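 signal = AMC fluorescence, 355/460 nm | material = human alpha-thrombin enzyme | control set = enzyme without compound as high, wells lacking enzyme as low | times = reaction at room temperature | read-out basis = percent inhibition scaled between no-compound controls and no-enzyme blanks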
# FXIa inh 1536: blocks human coagulation factor XIa protease activity. P03951. purified FXIa, Boc-Glu-Ala-Arg-AMC fluorogenic substrate. inhibition, % at 5 µM. 0.14% of 220,000 active. AID 798;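 active means inhibition of at least 40%; inactive means inhibition below 40%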;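 further: fluorescence of freed AMC excited at 355 nm; 0% = enzyme without compound and 100% = no enzyme blank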
# FXIIa inh: blocks human coagulation factor XIIa protease activity; P00748; purified FXIIa, Boc-QGR-AMC fluorogenic substrate, 2 h; inhibition, % at 5 µM; 0.3% of 220,000 active; in the data active means inhibition above about 40%;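 further: 0% = enzyme with no compound and 100% = blank without enzyme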
# CTSL1 counter: cathepsin L1 inhibition, PFM18AAP counter-screen; 0.49% of 300,000 active; inhibition, % at 5.96 µM; recombinant F. hepatica cathepsin L1, Z-Leu-Arg-MCA fluorescence;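 active means inhibition above the mean of all tested compounds plus 3 SD, set per screening campaign, cut at about 17% in these data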;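 further: 0% = plate median of test compound wells and 100% = 1 µM Z-Phe-Ala-diazomethylketone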
# hK5 inh: inhibitors of human kallikrein 5. Q9Y337. recombinant hK5, fluorogenic AMC substrate cleavage. inhibition, % at 5 µM. 0.59% of 210,000 active. AID 873;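 active means inhibition of 40% or more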;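 further: 0% = enzyme controls without compound and 100% = no-enzyme blanks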
# Target sequence (Q9Y337 67-293 limits assumed): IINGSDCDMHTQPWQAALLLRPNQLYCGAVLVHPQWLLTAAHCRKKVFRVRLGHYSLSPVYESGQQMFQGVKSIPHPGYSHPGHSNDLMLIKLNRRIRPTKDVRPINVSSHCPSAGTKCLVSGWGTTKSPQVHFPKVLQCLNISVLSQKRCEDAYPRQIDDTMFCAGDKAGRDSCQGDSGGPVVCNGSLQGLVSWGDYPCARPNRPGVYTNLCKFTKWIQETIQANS
# The depositor's hits bear a star; i = inactive; . = no result shown; + = active, no number.
SMILES,Rce1 inh,thrombin 1536,FXIa inh 1536,FXIIa inh,CTSL1 counter,hK5 inh
Cc1cc(C(=O)CSc2nncs2)c(C)n1-c1c(C)n(C)n(-c2ccccc2)c1=O,i,-4,7,13,3,-16
Cc1occc1C(=O)N/N=C/c1ccc(Br)s1,i,28,17,34,1,49*
CC1CCN(C(=O)c2cc3nc(-c4ccccc4)cc(-c4ccccc4)n3n2)CC1,+,-5,-6,10,0,-33
O=C(Cc1cccs1)Nc1nnc(Cc2ccc(F)cc2)s1,.,23,15,31,.,77*
COc1cccc(NC(=O)CCC2CCN(C(=O)c3scnc3C)CC2)c1,i,.,.,.,-2,.
CCOC(=O)c1ccc(NC(=O)Nc2cccc(C)n2)cc1,i,15,45*,20,1,11
COc1cc(/C=N/NC(=O)C(=O)Nc2ccccn2)ccc1O,i,29,12,4,3,70*
O=C(O)c1cccc(NC2=C(Cl)C(=O)c3ccccc3C2=O)c1,.,-24,-9,1,.,-6
COc1cc2c3c(c1)C1(C(=O)N3C(C)(C)C=C2C)C(C#N)=C(N)Oc2cc(O)ccc21 (stereo unspecified),i,12,4,25,-8,64*
Cc1cc(C(=O)CCl)c(C)n1CCc1ccc(F)cc1,i,3,5,4,23*,-2
Cc1ccc(NC(=O)c2sc(C)nc2C)c(C)c1,i,.,.,.,18*,.
CCOC(=O)COn1c(=O)c(-c2ccc(Cl)cc2)[n+]([O-])c2ccccc21,i,.,.,.,.,.
O=C1CN(C(=O)CNC(=O)c2ccc(Cl)cc2Cl)CCN1,i,.,.,.,2,.
CC(=O)Nc1ccc(S(=O)(=O)NNC(=O)COc2ccc(Cl)cc2Cl)cc1,i,22,44*,21,2,20
CCOC(=O)c1c(C)[nH]c(C)c1C(=O)COC(=O)CNC(=O)c1ccc(OCC)cc1,i,-10,-6,-14,-18,-14
Cc1cccc(C)c1OCC(O)CN (stereo unspecified),i,19,11,6,-1,52*
C/C(Cl)=C\Cn1c(O)c(N=NC(N)=S)c2cc(Br)ccc21,+,-7,3,10,3,13
Cc1ccc(C)c(NC(=O)c2nnn(Cc3ccccc3C)c2N)c1,i,2,0,16,2,-6
Cc1cccc(OCCn2c(-c3ccco3)nc3ccccc32)c1,i,18,-6,22,0,48*
O=C(NC(=C(Cl)Cl)S(=O)(=O)c1ccc(Cl)cc1)c1ccccc1,i,1,4,6,30*,4
O=C(CSc1n[nH]c(-c2ccc(S(=O)(=O)N3CCCCC3)cc2)n1)Nc1nccs1,+,4,11,18,0,-3
O=C(Nc1cc2c(cc1Br)OCCO2)c1ccco1,i,1,5,7,3,-6
NC(=O)CN1C(=O)C(O)(CC(=O)/C=C\c2ccc3c(c2)OCO3)c2ccccc21 (stereo unspecified),i,0,2,13,2,1
COc1cccc(NC(=S)Nc2ccc(Br)cc2Cl)c1,i,51*,36,41*,0,39
CCOC(=O)c1sc(NC(=O)/C=C/c2cnn(C)c2C)c(C(=O)OCC)c1C,i,47*,0,6,1,9
SMILES,Rce1 inh,thrombin 1536,FXIa inh 1536,FXIIa inh,CTSL1 counter,hK5 inh
CSc1ccccc1C(=O)N(C)C(c1ccccc1)c1ccccc1,i,.,.,.,4,.
N/C(=N\OS(=O)(=O)c1ccccc1)c1cccnc1,.,-6,5,4,-4,-8
COc1ccc(Br)cc1/C=N/NC(=O)CN1CCN(Cc2ccccc2)CC1,i,-6,-17,5,-2,41*
O=C(CSc1nnc(C2COc3ccccc3O2)o1)N1CCCC1 (stereo unspecified),i,-7,-4,5,-5,-1
Cc1ccc(NC(=O)Nc2cc(S(=O)(=O)N(C)C)ccc2C)cc1,i,1,0,10,18*,4
CN(C)c1ccc(N=Nc2ccccc2C(=O)OCC(=O)NCC2CCCCC2)cc1,i,11,7,21,6,48*
CCc1nc2sccc2c(=O)[nH]1,i,44*,32,23,-1,56*
CCOC(=O)c1sc(NC(=O)CCN2CCN(CC)CC2)c(C(=O)OCC)c1C,i,-7,-3,.,4,-3
Cc1nc(C)c(NC(=O)N2CCc3ccccc32)cc1NC(=O)N1CCc2ccccc21,i,22,3,-1,0,76*
Cc1ccc2c(C)c(C(=O)Nc3nnc(C)s3)oc2c1,i,9,23,40*,6,-2
O=C(/C=C/c1ccccc1[N+](=O)[O-])NCc1cccnc1,i,-9,-5,3,1,-7
Cc1nnc(NC(=O)c2cccc(F)c2)s1,i,7,4,16,1,44*
O=C(N/N=C/c1ccc(F)cc1)c1ccccc1,i,-7,0,10,-2,2
CC(C)(C)CN1CCC(Oc2cccc(C(=O)N3CCNC(=O)C3(C)C)c2)CC1,i,.,.,.,19*,.
O=C(Cc1ccc(Cl)cc1)NCCc1ccc(F)cc1,i,.,.,.,-1,.
CN(Cc1cnn(C)c1)C(=O)C1CCCCC1C(=O)O (stereo unspecified),.,-5,-6,5,-3,-6
NC(=O)CN1C(=O)C(O)(CC(=O)/C=C\C=C\c2ccccc2)c2ccccc21 (stereo unspecified),i,-10,10,14,3,-23
C/C(CC(=O)NCc1ccco1)=N\NC(=O)c1ccc(Cl)cc1Cl,i,.,.,.,-4,.
CCN(CC)CC(=O)Nc1c2c(nc3ccccc13)N(C)CC2,i,.,.,.,-3,.
CCN(CC(=O)Nc1ccc2c(c1)OCCO2)C(=O)CC(NC(C)=O)c1ccccc1 (stereo unspecified),i,.,.,.,-1,.
Cn1nc(C(F)(F)F)c(-c2ccccc2)c1NC(=O)CCC(=O)O,i,31,27,30,0,43*
CC(C)C[C@H](NC(=O)OC(C)(C)C)C(=O)N[C@@H](CO)[C@H](O)[C@@H]1C[C@@H]1C(=O)NC1CC1,i,.,.,.,20*,.
O=C(/C=C/c1ccc(O)cc1)c1ccc(NC2=C(N3CCCCC3)C(=O)c3ccccc3C2=O)cc1,i,5,26,18,33*,-13
CC(NC(=O)Cc1ccccc1)c1ccccc1 (stereo unspecified),i,.,.,.,-3,.
